Assay results published in ChEMBL document CHEMBL4428038, “Overcoming chloroquine resistance in malaria: Design, synthesis and structure-activity relationships of novel chemoreversal agents” (Eur J Med Chem, 2016).
Activity calls are given as the source filed them. No cut-off for these calls is given here.

Assays:
Plasmodium falciparum K1 = experiment: Inhibition of CRT CVIET haplotype mutant in Plasmodium falciparum K1 isolate MRA-159 infected in erythrocytes assessed as chloroquine-coumarin probe accumulation at 10 uM after 10 hrs by Hoechst 33342 staining based flow cytometry (reference value: 35.57 +/- 3.84%); assay type: cell-based; design: scale not given: the % may be the effect or the level left
Method in brief: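 Infected erythrocyte cultures at 2.5% hematocrit and 7–12% parasitemia, synchronized to late-ring/early-trophozoite stage, were incubated with chloroquine-coumarin probe plus test agent for 10 h at 37 C. Cells were then washed, resuspended in PBS and read by flow cytometry (405 nm excitation, 450/50 filter). Hoechst-stained duplicate wells set parasitemia. Uptake = % infected erythrocytes fluorescent. Controls: PBS (negative), desipramine and parent compound (positive). ≥3 independent experiments; mean ± SEM.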

Plasmodium falciparum [1] = experiment: Intrinsic antimalarial activity against intermediate chloroquine-resistant Plasmodium falciparum 7G8 isolate MRA-154 harboring CRT SVMNT haplotype mutant assessed as reduction in parasite viability at 500 nM; assay type: functional, organism-based
Plasmodium falciparum [2] = experiment: Intrinsic antimalarial activity against chloroquine-resistant Plasmodium falciparum K1 isolate MRA-159 harboring CRT CVIET haplotype mutant assessed as reduction in parasite viability at 500 nM; assay type: functional, organism-based
Plasmodium falciparum [3] = experiment: Intrinsic antimalarial activity against chloroquine/artemisinin-resistant Plasmodium falciparum NHP4773 harboring CRT K76T mutant assessed as reduction in parasite viability at 500 nM; assay type: functional, organism-based
Plasmodium falciparum [4] = experiment: Intrinsic antimalarial activity against chloroquine-resistant Plasmodium falciparum Dd2 isolate MRA-156 harboring CRT K76T mutant assessed as reduction in parasite viability at 500 nM; assay type: functional, organism-based
Plasmodium falciparum [5] = experiment: Intrinsic antimalarial activity against chloroquine/artemisinin-resistant Plasmodium falciparum ARS272 harboring CRT K76T mutant assessed as reduction in parasite viability at 500 nM; assay type: functional, organism-based
Plasmodium falciparum [6] = experiment: Intrinsic antimalarial activity against chloroquine-sensitive Plasmodium falciparum 3D7 isolate MRA-102 assessed as reduction in parasite viability at 500 nM; assay type: functional, organism-based
Plasmodium falciparum [7] = experiment: Intrinsic antimalarial activity against chloroquine/artemisinin-resistant Plasmodium falciparum ARS233 harboring CRT K76T mutant assessed as reduction in parasite viability at 500 nM; assay type: functional, organism-based
Plasmodium falciparum [8] = experiment: Intrinsic antimalarial activity against chloroquine-resistant Plasmodium falciparum NHP4559 harboring CRT K76T mutant assessed as reduction in parasite viability at 500 nM; assay type: functional, organism-based
Plasmodium falciparum [9] = experiment: Intrinsic antimalarial activity against chloroquine-sensitive Plasmodium falciparum HB3 isolate MRA-155 assessed as reduction in parasite viability at 500 nM; assay type: functional, organism-based

OC1(c2ccc(Cl)cc2)CCNCC1
Activity (Plasmodium falciparum K1): 27.5% | Activity (Plasmodium falciparum [1]): inactive | Activity (Plasmodium falciparum [2]): inactive | Activity (Plasmodium falciparum [3]): inactive | Activity (Plasmodium falciparum [4]): inactive | Activity (Plasmodium falciparum [5]): inactive | Activity (Plasmodium falciparum [6]): inactive | Activity (Plasmodium falciparum [7]): inactive | Activity (Plasmodium falciparum [8]): inactive | Activity (Plasmodium falciparum [9]): inactive

NCC(CCN1CCC(N)CC1)(c1ccccc1)c1ccccc1
Activity (Plasmodium falciparum K1): 58.9% | Activity (Plasmodium falciparum [1]): inactive | Activity (Plasmodium falciparum [2]): inactive | Activity (Plasmodium falciparum [3]): inactive | Activity (Plasmodium falciparum [4]): inactive | Activity (Plasmodium falciparum [5]): inactive | Activity (Plasmodium falciparum [6]): inactive | Activity (Plasmodium falciparum [7]): inactive | Activity (Plasmodium falciparum [8]): inactive | Activity (Plasmodium falciparum [9]): inactive

O=C1Cc2ccccc2Sc2ccccc21
Activity (Plasmodium falciparum K1): 50.7% | Activity (Plasmodium falciparum [1]): inactive | Activity (Plasmodium falciparum [2]): inactive | Activity (Plasmodium falciparum [3]): inactive | Activity (Plasmodium falciparum [4]): inactive | Activity (Plasmodium falciparum [5]): inactive | Activity (Plasmodium falciparum [6]): inactive | Activity (Plasmodium falciparum [7]): inactive | Activity (Plasmodium falciparum [8]): inactive | Activity (Plasmodium falciparum [9]): inactive

NCC(CCN1CCCCC1)(c1ccccc1)c1ccccc1
Activity (Plasmodium falciparum K1): 61% | Activity (Plasmodium falciparum [1]): inactive | Activity (Plasmodium falciparum [2]): inactive | Activity (Plasmodium falciparum [3]): inactive | Activity (Plasmodium falciparum [4]): inactive | Activity (Plasmodium falciparum [5]): inactive | Activity (Plasmodium falciparum [6]): inactive | Activity (Plasmodium falciparum [7]): inactive | Activity (Plasmodium falciparum [8]): inactive | Activity (Plasmodium falciparum [9]): inactive

CC(C)(C)OC(=O)NC1CCN(CCC(C#N)(c2ccccc2)c2ccccc2)CC1
Activity (Plasmodium falciparum K1): 38.8% | Activity (Plasmodium falciparum [1]): inactive | Activity (Plasmodium falciparum [2]): inactive | Activity (Plasmodium falciparum [3]): inactive | Activity (Plasmodium falciparum [4]): inactive | Activity (Plasmodium falciparum [5]): inactive | Activity (Plasmodium falciparum [6]): inactive | Activity (Plasmodium falciparum [7]): inactive | Activity (Plasmodium falciparum [8]): inactive | Activity (Plasmodium falciparum [9]): inactive

N#CC(CCBr)(c1ccccc1)c1ccccc1
Activity (Plasmodium falciparum K1): 29.6% | Activity (Plasmodium falciparum [1]): inactive | Activity (Plasmodium falciparum [2]): inactive | Activity (Plasmodium falciparum [3]): inactive | Activity (Plasmodium falciparum [4]): inactive | Activity (Plasmodium falciparum [5]): inactive | Activity (Plasmodium falciparum [6]): inactive | Activity (Plasmodium falciparum [7]): inactive | Activity (Plasmodium falciparum [8]): inactive | Activity (Plasmodium falciparum [9]): inactive

CC(C)(C)OC(=O)N1CCCC(N)C1 (stereo unspecified)
Activity (Plasmodium falciparum K1): 52.2% | Activity (Plasmodium falciparum [1]): inactive | Activity (Plasmodium falciparum [2]): inactive | Activity (Plasmodium falciparum [3]): inactive | Activity (Plasmodium falciparum [4]): inactive | Activity (Plasmodium falciparum [5]): inactive | Activity (Plasmodium falciparum [6]): inactive | Activity (Plasmodium falciparum [7]): inactive | Activity (Plasmodium falciparum [8]): inactive | Activity (Plasmodium falciparum [9]): inactive

N#CC(CCN1CCC(O)(c2ccc(Cl)cc2)CC1)(c1ccccc1)c1ccccc1
Activity (Plasmodium falciparum K1): 25.9% | Activity (Plasmodium falciparum [1]): inactive | Activity (Plasmodium falciparum [2]): inactive | Activity (Plasmodium falciparum [3]): inactive | Activity (Plasmodium falciparum [4]): inactive | Activity (Plasmodium falciparum [5]): inactive | Activity (Plasmodium falciparum [6]): inactive | Activity (Plasmodium falciparum [7]): inactive | Activity (Plasmodium falciparum [8]): inactive | Activity (Plasmodium falciparum [9]): inactive

N[C@@H]1C2CCN(CC2)[C@@H]1Cc1ccccc1 (relative stereo)
Activity (Plasmodium falciparum K1): 40.1% | Activity (Plasmodium falciparum [1]): inactive | Activity (Plasmodium falciparum [2]): inactive | Activity (Plasmodium falciparum [3]): inactive | Activity (Plasmodium falciparum [4]): inactive | Activity (Plasmodium falciparum [5]): inactive | Activity (Plasmodium falciparum [6]): inactive | Activity (Plasmodium falciparum [7]): inactive | Activity (Plasmodium falciparum [8]): inactive | Activity (Plasmodium falciparum [9]): inactive

N#CC(CCN1CCN(c2ccc(F)cc2)CC1)(c1ccccc1)c1ccccc1
Activity (Plasmodium falciparum K1): 49% | Activity (Plasmodium falciparum [1]): inactive | Activity (Plasmodium falciparum [2]): inactive | Activity (Plasmodium falciparum [3]): inactive | Activity (Plasmodium falciparum [4]): inactive | Activity (Plasmodium falciparum [5]): inactive | Activity (Plasmodium falciparum [6]): inactive | Activity (Plasmodium falciparum [7]): inactive | Activity (Plasmodium falciparum [8]): inactive | Activity (Plasmodium falciparum [9]): inactive

CC(C)(C)OC(=O)N1CCCC(NCc2ccccc2I)C1 (stereo unspecified)
Activity (Plasmodium falciparum K1): 40.5% | Activity (Plasmodium falciparum [1]): inactive | Activity (Plasmodium falciparum [2]): inactive | Activity (Plasmodium falciparum [3]): inactive | Activity (Plasmodium falciparum [4]): inactive | Activity (Plasmodium falciparum [5]): inactive | Activity (Plasmodium falciparum [6]): inactive | Activity (Plasmodium falciparum [7]): inactive | Activity (Plasmodium falciparum [8]): inactive | Activity (Plasmodium falciparum [9]): inactive

c1ccc(CNC2C3CCN(CC3)C2Cc2ccccc2)cc1 (mixture of isomers)
Activity (Plasmodium falciparum K1): 74.4% | Activity (Plasmodium falciparum [1]): inactive | Activity (Plasmodium falciparum [2]): inactive | Activity (Plasmodium falciparum [3]): inactive | Activity (Plasmodium falciparum [4]): inactive | Activity (Plasmodium falciparum [5]): inactive | Activity (Plasmodium falciparum [6]): inactive | Activity (Plasmodium falciparum [7]): inactive | Activity (Plasmodium falciparum [8]): inactive | Activity (Plasmodium falciparum [9]): inactive

O=C1C2CCN(CC2)C1C(c1ccccc1)c1ccccc1 (stereo unspecified)
Activity (Plasmodium falciparum K1): 49% | Activity (Plasmodium falciparum [1]): inactive | Activity (Plasmodium falciparum [2]): inactive | Activity (Plasmodium falciparum [3]): inactive | Activity (Plasmodium falciparum [4]): inactive | Activity (Plasmodium falciparum [5]): inactive | Activity (Plasmodium falciparum [6]): inactive | Activity (Plasmodium falciparum [7]): inactive | Activity (Plasmodium falciparum [8]): inactive | Activity (Plasmodium falciparum [9]): inactive

N#CC(CCN1CCC(O)CC1)(c1ccccc1)c1ccccc1
Activity (Plasmodium falciparum K1): 63.9% | Activity (Plasmodium falciparum [1]): inactive | Activity (Plasmodium falciparum [2]): inactive | Activity (Plasmodium falciparum [3]): inactive | Activity (Plasmodium falciparum [4]): inactive | Activity (Plasmodium falciparum [5]): inactive | Activity (Plasmodium falciparum [6]): inactive | Activity (Plasmodium falciparum [7]): inactive | Activity (Plasmodium falciparum [8]): inactive | Activity (Plasmodium falciparum [9]): inactive

CSc1ccc2c(c1)C(=O)Cc1ccccc1S2
Activity (Plasmodium falciparum K1): 49.3% | Activity (Plasmodium falciparum [1]): inactive | Activity (Plasmodium falciparum [2]): inactive | Activity (Plasmodium falciparum [3]): inactive | Activity (Plasmodium falciparum [4]): inactive | Activity (Plasmodium falciparum [5]): inactive | Activity (Plasmodium falciparum [6]): inactive | Activity (Plasmodium falciparum [7]): inactive | Activity (Plasmodium falciparum [8]): inactive | Activity (Plasmodium falciparum [9]): inactive

Ic1ccccc1CN[C@@H]1C2CCN(CC2)[C@@H]1Cc1ccccc1 (relative stereo)
Activity (Plasmodium falciparum K1): 25.8% | Activity (Plasmodium falciparum [1]): inactive | Activity (Plasmodium falciparum [2]): inactive | Activity (Plasmodium falciparum [3]): inactive | Activity (Plasmodium falciparum [4]): inactive | Activity (Plasmodium falciparum [5]): inactive | Activity (Plasmodium falciparum [6]): inactive | Activity (Plasmodium falciparum [7]): inactive | Activity (Plasmodium falciparum [8]): inactive | Activity (Plasmodium falciparum [9]): inactive

CNCCCN1c2ccccc2CCc2ccccc21
Activity (Plasmodium falciparum K1): 78.8%

O=C1/C(=C/c2ccccc2)N2CCC1CC2
Activity (Plasmodium falciparum K1): 39% | Activity (Plasmodium falciparum [1]): inactive | Activity (Plasmodium falciparum [2]): inactive | Activity (Plasmodium falciparum [3]): inactive | Activity (Plasmodium falciparum [4]): inactive | Activity (Plasmodium falciparum [5]): inactive | Activity (Plasmodium falciparum [6]): inactive | Activity (Plasmodium falciparum [7]): inactive | Activity (Plasmodium falciparum [8]): inactive | Activity (Plasmodium falciparum [9]): inactive

CC(C)(C)OC(=O)N1CCN(C2Cc3ccccc3Sc3ccc(Cl)cc32)CC1 (stereo unspecified)
Activity (Plasmodium falciparum K1): 43.4% | Activity (Plasmodium falciparum [1]): inactive | Activity (Plasmodium falciparum [2]): inactive | Activity (Plasmodium falciparum [3]): inactive | Activity (Plasmodium falciparum [4]): inactive | Activity (Plasmodium falciparum [5]): inactive | Activity (Plasmodium falciparum [6]): inactive | Activity (Plasmodium falciparum [7]): inactive | Activity (Plasmodium falciparum [8]): inactive | Activity (Plasmodium falciparum [9]): inactive

NC(=O)C(CCN1CCN(c2ccc(F)cc2)CC1)(c1ccccc1)c1ccccc1
Activity (Plasmodium falciparum K1): 57.7% | Activity (Plasmodium falciparum [1]): inactive | Activity (Plasmodium falciparum [2]): inactive | Activity (Plasmodium falciparum [3]): inactive | Activity (Plasmodium falciparum [4]): inactive | Activity (Plasmodium falciparum [5]): inactive | Activity (Plasmodium falciparum [6]): inactive | Activity (Plasmodium falciparum [7]): inactive | Activity (Plasmodium falciparum [8]): inactive | Activity (Plasmodium falciparum [9]): inactive

NCC(CCN1CCN(c2ccc(F)cc2)CC1)(c1ccccc1)c1ccccc1
Activity (Plasmodium falciparum K1): 60.5% | Activity (Plasmodium falciparum [1]): inactive | Activity (Plasmodium falciparum [2]): inactive | Activity (Plasmodium falciparum [3]): inactive | Activity (Plasmodium falciparum [4]): inactive | Activity (Plasmodium falciparum [5]): inactive | Activity (Plasmodium falciparum [6]): inactive | Activity (Plasmodium falciparum [7]): inactive | Activity (Plasmodium falciparum [8]): inactive | Activity (Plasmodium falciparum [9]): inactive

NC(=O)C(CCN1CCCCC1)(c1ccccc1)c1ccccc1
Activity (Plasmodium falciparum K1): 63.2% | Activity (Plasmodium falciparum [1]): inactive | Activity (Plasmodium falciparum [2]): inactive | Activity (Plasmodium falciparum [3]): inactive | Activity (Plasmodium falciparum [4]): inactive | Activity (Plasmodium falciparum [5]): inactive | Activity (Plasmodium falciparum [6]): inactive | Activity (Plasmodium falciparum [7]): inactive | Activity (Plasmodium falciparum [8]): inactive | Activity (Plasmodium falciparum [9]): inactive

Ic1ccccc1CNCC(c1ccccc1)c1ccccc1
Activity (Plasmodium falciparum K1): 50.9% | Activity (Plasmodium falciparum [1]): inactive | Activity (Plasmodium falciparum [2]): inactive | Activity (Plasmodium falciparum [3]): inactive | Activity (Plasmodium falciparum [4]): inactive | Activity (Plasmodium falciparum [5]): inactive | Activity (Plasmodium falciparum [6]): inactive | Activity (Plasmodium falciparum [7]): inactive | Activity (Plasmodium falciparum [8]): inactive | Activity (Plasmodium falciparum [9]): inactive

O=C1Cc2ccccc2Sc2ccc(Cl)cc21
Activity (Plasmodium falciparum K1): 49.1% | Activity (Plasmodium falciparum [1]): inactive | Activity (Plasmodium falciparum [2]): inactive | Activity (Plasmodium falciparum [3]): inactive | Activity (Plasmodium falciparum [4]): inactive | Activity (Plasmodium falciparum [5]): inactive | Activity (Plasmodium falciparum [6]): inactive | Activity (Plasmodium falciparum [7]): inactive | Activity (Plasmodium falciparum [8]): inactive | Activity (Plasmodium falciparum [9]): inactive
